Bioassay records as filed in PubChem.
Sampled rows, rich in hits. Any-hit rate of the full collection: about 2.8%.
NPY-Y1 antag: antagonists of human neuropeptide Y receptor Y1; inhibition, % at 3.6 µM; P25929; hit rate 1% among 200,000; HEK293-CNG Y1 cells, membrane potential fluorescence; NPY at EC95, then isoproterenol;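 active means inhibition above the campaign mean inhibition of all tested compounds plus 3 SD, cut at about 20% in these data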
Target sequence (P25929 whole entry, looked up): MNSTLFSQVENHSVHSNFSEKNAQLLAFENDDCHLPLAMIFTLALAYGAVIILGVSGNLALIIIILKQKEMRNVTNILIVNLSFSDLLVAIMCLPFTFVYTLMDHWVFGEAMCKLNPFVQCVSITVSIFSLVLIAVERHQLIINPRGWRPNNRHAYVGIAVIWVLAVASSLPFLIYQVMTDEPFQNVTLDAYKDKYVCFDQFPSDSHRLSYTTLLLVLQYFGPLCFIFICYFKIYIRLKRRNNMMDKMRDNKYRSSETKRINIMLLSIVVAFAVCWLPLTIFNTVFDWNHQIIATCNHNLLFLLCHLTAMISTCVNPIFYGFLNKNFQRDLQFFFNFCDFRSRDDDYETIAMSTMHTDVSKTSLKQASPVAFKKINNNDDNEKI
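Material: HEK293 Y1/CNG channel cell line | Also added: NPY (25 nM), isoproterenol (1 µM), Ro 20-1724 (25 µM) | Compound: One concentration, 3.6 µM, in 0.4% DMSO | Schedule: 3 h dye uptake, 1 h room-temperature compound, 45 min post-isoproterenol | Signal: Membrane-potential fluorescent dye readout | Read-out: % inhibition of NPY effect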
EP2 modulator: EP2 receptor (human) modulation; EP2-expressing cells, cAMP HTRF FRET, PGE2 co-stimulation; hit rate 0.83% among 260,000; P43116; induction, % at 25 µM;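 active means compounds whose cAMP rise, as percent of the full-agonist control response, exceeds 60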;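 further: rat C6 glioma line stably carrying human EP2 under a CMV promoter; the protocol text gives 20 µM as final concentration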
EP2 antag: EP2 receptor (human) inhibition. P43116. C6 glioma cells expressing human EP2, cAMP TR-FRET; cells stimulated with saturating PGE2. inhibition, % at 25 µM. hit rate 0.52% among 260,000. AID 1422;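 active means percent inhibition above 40 after rounding to a whole number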;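 further: rat C6 glioma host cells with rolipram phosphodiesterase inhibitor present; the protocol text gives 20 µM as final concentration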
NPY2 pot ag: human NPY-Y2 potentiation or agonism, primary screen. activation, % at 3.6 µM. hit rate 0.45% among 220,000. cells expressing NPY-Y2, potentiator/agonist read-out; in the data active means activation above about 27%;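 further: cells stimulated with NPY near EC25 plus isoproterenol at EC100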
NPY-Y2 antag: blocks the human neuropeptide Y Y2 receptor. P49146. NPY-Y2 expressing cells, antagonist mode. inhibition, % at 2.7 µM. hit rate 0.99% among 140,000; in the data active means inhibition above about 17%
NPY-Y1 PAM-ag: potentiators or agonists of human neuropeptide Y receptor Y1. P25929. NPY-Y1 expressing cells, potentiator/agonist activation. activation, % at 3.6 µM. hit rate 0.37% among 220,000. AID 1304; in the data active means activation above about 33%, passing the limit was not always enough;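 further: cells stimulated with NPY at EC10 then isoproterenol at EC100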
Hits are given with their value; - = inactive; . = no result given; ! = not active in a repeat.

SMILES	NPY-Y1 antag	EP2 modulator	EP2 antag	NPY2 pot ag	NPY-Y2 antag	NPY-Y1 PAM-ag
Brc1cc2c(cc1/C=N/Nc1nc3ccccc3s1)OCO2	-	-	41	-	-	-
CCOC(=O)n1c(=O)n(Cc2cccc(C)c2)c2ccccc21	-	64	-	-	.	-
CCN(CC)c1nc(Oc2ccc(C(=O)OC)cc2)nc(N2CCOCC2)n1	-	62	-	-	.	-
CN(C)CCCNc1c2c(nc3cc(-c4cccc(F)c4)nn13)CCCC2	.	-	-	.	.	.
CC(C)[C@@H]1CC[C@@H](C)C[C@H]1OC(=O)C[n+]1cc(-c2ccc(Cl)cc2)n2c1CCCCC2	.	-	-	-	.	-
O=C(c1cc2nc(-c3ccco3)cc(C(F)(F)F)n2n1)N1CCC(Cc2ccccc2)CC1	.	-	-	.	.	.
CCOC(=O)C1(C)C=C(Nc2ccccc2)C(=O)N1c1ccccc1 (stereo not drawn)	-	62	-	-	.	-
CN1C[C@H](c2ccccc2)C(O)([C@]2(c3ccccc3)CN(C)C[C@H](c3ccccc3)C2=O)[C@H](c2ccccc2)C1 (stereo partly drawn)	.	-	39.7	.	.	.
O=c1[nH]c2cc3c(cc2cc1CN(Cc1nnnn1CC1CCCO1)C1CCCC1)OCCO3 (stereo not drawn)	.	-	-	.	.	.
CC(C)=CCc1c2c(c3occ(-c4ccc(O)c(O)c4)c(=O)c3c1O)C=CC(C)(C)O2	.	-	40.7!	.	.	.
Nc1ccc(-c2ccc(Nc3cc(S(=O)(=O)O)c(N)c4c3C(=O)c3ccccc3C4=O)cc2)c(S(=O)(=O)O)c1	.	-	55	.	.	.
CCOC(=O)c1cc2c(ccn2C)n1Cc1ccccc1C	-	62	-	-	-	-
CC(=O)N1CCc2[nH]nc(-c3cccc(Cl)c3)c2C1	.	-	-	.	.	.
O=S(=O)(NCc1cccnc1)c1cccn1-c1ncc(C(F)(F)F)cc1Cl	-	-	-	-	.	-
O=C(c1cc2nc(C3CC3)cc(C(F)(F)F)n2n1)N1CCc2c(nc[nH]c2=O)C1	.	-	-	.	.	.
O=S(=O)(O)[C@@H](CO)c1ccccc1 (tested in a mixture with another compound)	.	-	49.0	.	.	.
Cc1ccc(C(C)C)c(OCC(O)CN2CC(C)OC(C)C2)c1 (stereo not drawn)	-	-	-	91.8	-	93.4
COc1ccccc1NC(=O)c1sc(NC(=O)c2ccc(C)cc2)c(C#N)c1C	.	-	-	.	.	.
Cc1n[nH]c(=S)n1/N=C/c1ccccc1OCc1ccc(Cl)cc1	28	-	-	-	88	-
CCC(C)Sc1nc2c(c(=O)n(C)c(=O)n2C)n1Cc1ccc(Cl)cc1 (stereo not drawn)	.	70	-	.	.	.
CCOc1ccc(C(=O)Nc2ccc(S(=O)(=O)N3CCOCC3)cc2)cc1OCC	-	-	-	-	-	-
Cc1ccc(-n2nnnc2SCC(=O)c2ccc3c(c2)OCCO3)cc1C	.	-	-	.	.	.
COc1ccc2c(c1)c(CN(CCCn1ccnc1)Cc1ccc(C)s1)c(C)n2C	.	-	-	.	.	.
COc1cccc(C(=O)COc2ccccc2-c2ccccc2)c1	-	61	-	-	-	-
COc1ccccc1-c1noc(-c2ccccc2C(=O)Nc2ccccc2)n1	23	-	-	-	24	-
SMILES	NPY-Y1 antag	EP2 modulator	EP2 antag	NPY2 pot ag	NPY-Y2 antag	NPY-Y1 PAM-ag
CN1CCN(CCCBr)CC1	.	-	41	.	.	.
O=c1ccc2[n+]([O-])c3ccc(O)cc3oc-2c1	.	-	82.7	-	.	-
O=C(c1ccco1)N(CCCN1CCOCC1)c1nc(-c2ccc(Cl)cc2)cs1	41	-	-	-	30	-
COc1ccc2c(c1)C(O)CC1(CCN(CC(O)c3ccc4ccccc4c3)CC1)O2 (stereo not drawn)	.	-	-	.	.	.
Cc1ccccc1NC(=S)N(CCN1CCCCCC1)Cc1cccs1	-	-	-	-	.	-
O=C(Nn1cnnc1)c1ccc2c(c1)OCO2	.	-	-	.	.	.
C/C(N)=C(/C#N)C(=O)CSc1nc2ccccc2[nH]1	-	-	-	-	-	-
COc1ccc(CCNc2nc(C(C)(C)C)nc3c2nnn3Cc2ccccc2)cc1OC	.	-	-	.	.	.
Cc1sc2nc(SCC(=O)Nc3ccc(OCc4ccccc4)cc3)n(C)c(=O)c2c1C	.	-	-	.	.	.
Cc1ccc(N=C2SC(C(=O)Nc3ccc(OC(F)(F)F)cc3)C(N)=C2C(=O)Nc2c(C)cc(C)cc2C)cc1 (stereo not drawn)	-	-	-	37	-	-
